Measurements reported in ChEMBL document CHEMBL5058577, “EUbOPEN Chemogenomics Library 2 (Multiplex)” (2022).

Tested on: Fibroblast
Assay: Multiplex assay against human fibroblast
Assay type: toxicity, cell-based
Summary of the method: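 On a CQ1 microscope at 37°C and 5% CO2, live cells were imaged after compound addition. They had been stained at seeding with Hoechst33342, BioTracker Green Microtubule Cytoskeleton Dye, MitoTracker Red and Annexin V Alexa Fluor 680. CellPathfinder machine-learning gating assigned cells to Hoechst high-intensity objects or normal cells, normal cells to healthy, pyknosed or fragmented nuclei, and pyknosed cells to mitotic or apoptotic. Tubulin, mitochondrial-mass and membrane-permeability phenotypes are per cents of healthy-nucleus cells.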

[1] = 12 h, 1 µM, compound concentration 1 uM, replicate 1
[2] = 12 h, 1 µM, compound concentration 1 uM, replicate 2
[3] = 12 h, 10 µM, compound concentration 10 uM, replicate 1
[4] = 12 h, 10 µM, compound concentration 10 uM, replicate 2
[5] = 24 h, 1 µM, compound concentration 1 uM, replicate 1
[6] = 24 h, 1 µM, compound concentration 1 uM, replicate 2
[7] = 24 h, 10 µM, compound concentration 10 uM, replicate 1
[8] = 24 h, 10 µM, compound concentration 10 uM, replicate 2
[9] = 48 h, 1 µM, compound concentration 1 uM, replicate 1
[10] = 48 h, 1 µM, compound concentration 1 uM, replicate 2
[11] = 48 h, 10 µM, compound concentration 10 uM, replicate 1
[12] = 48 h, 10 µM, compound concentration 10 uM, replicate 2

In the case of `Cl.N=C(N)NC(=O)Cc1c(Cl)cccc1Cl` [GUANFACINE HYDROCHLORIDE], the “Population Apoptotic (%)” value [1] is reported as 44%, the “Population Fragmented Nuclei (%)” value [1] is reported as 20% and the “Population Healthy Nuclei (%)” value [1] is reported as 62%. The “Population Hoechst High Intensity Objects (%)” value [1] was 2%, the “Population Membrane Permeable-Phenotype (%)” value [1] was 0% and the “Population Mitochondria Different-Phenotype (%)” value [1] was 4%. For the same molecule, the “Population Mitotic Cells (%)” value [1] was 55%, the “Population Normal (%)” value [1] was 97% and the “Population Pyknosed Nuclei (%)” value [1] was 16%. For the same molecule, the “Population Tubulin-Different-Phenotype (%)” value [1] was 32%, the “Total Cell Count” value [1] was 167 and the “Population Apoptotic (%)” value [2] was 28%. For the same molecule, the “Population Fragmented Nuclei (%)” value [2] was 23%, the “Population Healthy Nuclei (%)” value [2] was 45% and the “Population Membrane Permeable-Phenotype (%)” value [2] was 3%. The “Population Mitochondria Different-Phenotype (%)” value [2] was 7%, the “Population Mitotic Cells (%)” value [2] was 71% and the “Population Pyknosed Nuclei (%)” value [2] was 31%. The “Population Tubulin-Different-Phenotype (%)” value [2] was 46%, the “Total Cell Count” value [2] was 149 and the “Population Apoptotic (%)” value [3] was 66%. For the same molecule, the “Population Fragmented Nuclei (%)” value [3] was 16%, the “Population Healthy Nuclei (%)” value [3] was 68% and the “Population Hoechst High Intensity Objects (%)” value [3] was 0%. For the same molecule, the “Population Membrane Permeable-Phenotype (%)” value [3] was 1%, the “Population Mitochondria Different-Phenotype (%)” value [3] was 5% and the “Population Mitotic Cells (%)” value [3] was 33%. The “Population Normal (%)” value [3] was 99%, the “Population Pyknosed Nuclei (%)” value [3] was 15% and the “Population Tubulin-Different-Phenotype (%)” value [3] was 24%. For the same molecule, the “Total Cell Count” value [3] was 139, the “Population Apoptotic (%)” value [4] was 35% and the “Population Fragmented Nuclei (%)” value [4] was 22%. The “Population Healthy Nuclei (%)” value [4] was 47%, the “Population Hoechst High Intensity Objects (%)” value [4] was 10% and the “Population Membrane Permeable-Phenotype (%)” value [4] was 5%. The “Population Mitotic Cells (%)” value [4] was 64%, the “Population Normal (%)” value [4] was 89% and the “Population Pyknosed Nuclei (%)” value [4] was 29%. For the same molecule, the “Population Tubulin-Different-Phenotype (%)” value [4] was 46%, the “Total Cell Count” value [4] was 127 and the “Population Apoptotic (%)” value [5] was 58%. The “Population Fragmented Nuclei (%)” value [5] was 22%, the “Population Healthy Nuclei (%)” value [5] was 62% and the “Population Hoechst High Intensity Objects (%)” value [5] was 1%. For the same molecule, the “Population Membrane Permeable-Phenotype (%)” value [5] was 0%, the “Population Mitochondria Different-Phenotype (%)” value [5] was 5% and the “Population Mitotic Cells (%)” value [5] was 41%. The “Population Normal (%)” value [5] was 98%, the “Population Pyknosed Nuclei (%)” value [5] was 14% and the “Population Tubulin-Different-Phenotype (%)” value [5] was 26%. The “Total Cell Count” value [5] was 169, the “Population Apoptotic (%)” value [6] was 45% and the “Population Fragmented Nuclei (%)” value [6] was 23%. The “Population Healthy Nuclei (%)” value [6] was 46%, the “Population Hoechst High Intensity Objects (%)” value [6] was 6% and the “Population Membrane Permeable-Phenotype (%)” value [6] was 12%. The “Population Mitochondria Different-Phenotype (%)” value [6] was 8%, the “Population Mitotic Cells (%)” value [6] was 54% and the “Population Normal (%)” value [6] was 93%. The “Population Pyknosed Nuclei (%)” value [6] was 30%, the “Population Tubulin-Different-Phenotype (%)” value [6] was 50% and the “Total Cell Count” value [6] was 130. The “Population Apoptotic (%)” value [7] was 63%, the “Population Fragmented Nuclei (%)” value [7] was 17% and the “Population Healthy Nuclei (%)” value [7] was 68%. The “Population Hoechst High Intensity Objects (%)” value [7] was 1%, the “Population Membrane Permeable-Phenotype (%)” value [7] was 0% and the “Population Mitochondria Different-Phenotype (%)” value [7] was 4%. The “Population Mitotic Cells (%)” value [7] was 36%, the “Population Normal (%)” value [7] was 98% and the “Population Pyknosed Nuclei (%)” value [7] was 14%. For the same molecule, the “Population Tubulin-Different-Phenotype (%)” value [7] was 19%, the “Total Cell Count” value [7] was 137 and the “Population Apoptotic (%)” value [8] was 25%. For the same molecule, the “Population Fragmented Nuclei (%)” value [8] was 26%, the “Population Healthy Nuclei (%)” value [8] was 55% and the “Population Hoechst High Intensity Objects (%)” value [8] was 4%. For the same molecule, the “Population Membrane Permeable-Phenotype (%)” value [8] was 13%, the “Population Mitochondria Different-Phenotype (%)” value [8] was 3% and the “Population Mitotic Cells (%)” value [8] was 75%. For the same molecule, the “Population Normal (%)” value [8] was 95%, the “Population Pyknosed Nuclei (%)” value [8] was 18% and the “Population Tubulin-Different-Phenotype (%)” value [8] was 58%. The “Total Cell Count” value [8] was 114, the “Population Apoptotic (%)” value [9] was 61% and the “Population Fragmented Nuclei (%)” value [9] was 25%. The “Population Healthy Nuclei (%)” value [9] was 63%, the “Population Hoechst High Intensity Objects (%)” value [9] was 1% and the “Population Membrane Permeable-Phenotype (%)” value [9] was 0%. The “Population Mitochondria Different-Phenotype (%)” value [9] was 6%, the “Population Mitotic Cells (%)” value [9] was 38% and the “Population Normal (%)” value [9] was 98%. For the same molecule, the “Population Pyknosed Nuclei (%)” value [9] was 11%, the “Population Tubulin-Different-Phenotype (%)” value [9] was 32% and the “Total Cell Count” value [9] was 162. The “Population Apoptotic (%)” value [10] was 50%, the “Population Fragmented Nuclei (%)” value [10] was 33% and the “Population Healthy Nuclei (%)” value [10] was 45%. The “Population Hoechst High Intensity Objects (%)” value [10] was 3%, the “Population Membrane Permeable-Phenotype (%)” value [10] was 4% and the “Population Mitochondria Different-Phenotype (%)” value [10] was 11%. The “Population Mitotic Cells (%)” value [10] was 50%, the “Population Normal (%)” value [10] was 96% and the “Population Pyknosed Nuclei (%)” value [10] was 21%. The “Population Tubulin-Different-Phenotype (%)” value [10] was 57%, the “Total Cell Count” value [10] was 145 and the “Population Apoptotic (%)” value [11] was 66%. For the same molecule, the “Population Fragmented Nuclei (%)” value [11] was 22%, the “Population Healthy Nuclei (%)” value [11] was 67% and the “Population Hoechst High Intensity Objects (%)” value [11] was 1%. For the same molecule, the “Population Membrane Permeable-Phenotype (%)” value [11] was 1%, the “Population Mitochondria Different-Phenotype (%)” value [11] was 6% and the “Population Mitotic Cells (%)” value [11] was 33%. For the same molecule, the “Population Normal (%)” value [11] was 98%, the “Population Pyknosed Nuclei (%)” value [11] was 10% and the “Population Tubulin-Different-Phenotype (%)” value [11] was 24%. The “Total Cell Count” value [11] was 142, the “Population Apoptotic (%)” value [12] was 45% and the “Population Fragmented Nuclei (%)” value [12] was 39%. For the same molecule, the “Population Healthy Nuclei (%)” value [12] was 41%, the “Population Hoechst High Intensity Objects (%)” value [12] was 6% and the “Population Membrane Permeable-Phenotype (%)” value [12] was 8%. For the same molecule, the “Population Mitochondria Different-Phenotype (%)” value [12] was 2%, the “Population Mitotic Cells (%)” value [12] was 54% and the “Population Normal (%)” value [12] was 93%. For the same molecule, the “Population Pyknosed Nuclei (%)” value [12] was 19%, the “Population Tubulin-Different-Phenotype (%)” value [12] was 67% and the “Total Cell Count” value [12] was 120.
